Reference: ChEMBL document CHEMBL2062417, “Biotinylated quercetin as an intrinsic photoaffinity proteomics probe for the identification of quercetin target proteins” (Bioorg Med Chem, 2011)
Active and inactive are the calls of the source.

Legend:
[1] = biological target: Actin, cytoplasmic 1 (Homo sapiens) (UniProt P60709); assay: Binding affinity to ACTB in human Jurkat cells at 150 uM followed by UV irradiation for 30 mins with Wood's glass filtered medium pressure mercury arc light prior to cell lysis measured after denaturing wash by SDS-PAGE based pull down assay
Outline: (§1)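 Jurkat cells were grown in RPMI with 10% FBS (about 15×10^6 cells) and treated 2 h with 150 μM BioQ in 3% aqueous DMSO. They were heat-shocked at 43 °C for 30 min, recovered 1 h at 37 °C, and UV-irradiated (320–400 nm, peak 365 nm, 30 min, 4 °C) before or after sonication lysis. Streptavidin-agarose capture ran 1 h. Beads were washed ≥3× with lysis buffer or 2% SDS Tris pH 7.4, boiled, run on 12% SDS-PAGE and silver-stained.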

[2] = biological target: T1, Ubiquitin-like modifier-activating enzyme 1 (Homo sapiens) (UniProt P22314); assay: Binding affinity to UBA1 in human Jurkat cells at 150 uM followed by UV irradiation for 30 mins with Wood's glass filtered medium pressure mercury arc light after cell lysis measured after denaturing wash by SDS-PAGE based pull down assay; outline: as §1
T1 sequence (whole entry): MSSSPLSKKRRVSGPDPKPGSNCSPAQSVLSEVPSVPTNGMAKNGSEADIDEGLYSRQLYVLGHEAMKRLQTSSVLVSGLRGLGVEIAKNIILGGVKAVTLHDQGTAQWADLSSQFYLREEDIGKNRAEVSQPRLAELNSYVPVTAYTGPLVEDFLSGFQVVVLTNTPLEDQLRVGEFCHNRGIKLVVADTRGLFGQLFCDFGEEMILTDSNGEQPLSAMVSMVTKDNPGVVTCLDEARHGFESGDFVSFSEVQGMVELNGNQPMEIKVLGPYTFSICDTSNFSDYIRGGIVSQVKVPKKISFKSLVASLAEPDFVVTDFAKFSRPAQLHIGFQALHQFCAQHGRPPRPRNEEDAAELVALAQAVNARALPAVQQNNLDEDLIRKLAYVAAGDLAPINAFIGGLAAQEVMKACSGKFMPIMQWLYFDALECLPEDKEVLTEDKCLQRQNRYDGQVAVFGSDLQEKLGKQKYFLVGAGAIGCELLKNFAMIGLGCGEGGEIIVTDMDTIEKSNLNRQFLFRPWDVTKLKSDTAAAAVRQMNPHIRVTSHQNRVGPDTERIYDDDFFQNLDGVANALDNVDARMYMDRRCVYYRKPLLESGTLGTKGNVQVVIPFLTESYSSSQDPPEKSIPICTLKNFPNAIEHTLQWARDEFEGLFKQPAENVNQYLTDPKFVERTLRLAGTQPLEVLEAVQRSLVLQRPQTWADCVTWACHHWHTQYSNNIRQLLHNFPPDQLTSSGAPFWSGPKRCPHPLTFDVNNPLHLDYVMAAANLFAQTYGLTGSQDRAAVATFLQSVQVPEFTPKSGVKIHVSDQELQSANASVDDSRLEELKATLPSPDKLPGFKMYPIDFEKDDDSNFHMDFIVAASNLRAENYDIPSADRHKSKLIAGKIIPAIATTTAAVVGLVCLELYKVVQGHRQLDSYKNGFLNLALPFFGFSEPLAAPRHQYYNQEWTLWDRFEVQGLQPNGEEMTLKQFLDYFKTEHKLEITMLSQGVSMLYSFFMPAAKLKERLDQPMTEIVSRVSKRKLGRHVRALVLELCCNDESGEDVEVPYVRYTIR

[3] = biological target: T2, Splicing factor 3B subunit 3 (Homo sapiens) (UniProt Q15393); assay: Binding affinity to SF3B3 in human Jurkat cells at 150 uM followed by UV irradiation for 30 mins with Wood's glass filtered medium pressure mercury arc light prior to cell lysis measured after denaturing wash by LC-MS/MS based pull down assay
T2 sequence (whole entry): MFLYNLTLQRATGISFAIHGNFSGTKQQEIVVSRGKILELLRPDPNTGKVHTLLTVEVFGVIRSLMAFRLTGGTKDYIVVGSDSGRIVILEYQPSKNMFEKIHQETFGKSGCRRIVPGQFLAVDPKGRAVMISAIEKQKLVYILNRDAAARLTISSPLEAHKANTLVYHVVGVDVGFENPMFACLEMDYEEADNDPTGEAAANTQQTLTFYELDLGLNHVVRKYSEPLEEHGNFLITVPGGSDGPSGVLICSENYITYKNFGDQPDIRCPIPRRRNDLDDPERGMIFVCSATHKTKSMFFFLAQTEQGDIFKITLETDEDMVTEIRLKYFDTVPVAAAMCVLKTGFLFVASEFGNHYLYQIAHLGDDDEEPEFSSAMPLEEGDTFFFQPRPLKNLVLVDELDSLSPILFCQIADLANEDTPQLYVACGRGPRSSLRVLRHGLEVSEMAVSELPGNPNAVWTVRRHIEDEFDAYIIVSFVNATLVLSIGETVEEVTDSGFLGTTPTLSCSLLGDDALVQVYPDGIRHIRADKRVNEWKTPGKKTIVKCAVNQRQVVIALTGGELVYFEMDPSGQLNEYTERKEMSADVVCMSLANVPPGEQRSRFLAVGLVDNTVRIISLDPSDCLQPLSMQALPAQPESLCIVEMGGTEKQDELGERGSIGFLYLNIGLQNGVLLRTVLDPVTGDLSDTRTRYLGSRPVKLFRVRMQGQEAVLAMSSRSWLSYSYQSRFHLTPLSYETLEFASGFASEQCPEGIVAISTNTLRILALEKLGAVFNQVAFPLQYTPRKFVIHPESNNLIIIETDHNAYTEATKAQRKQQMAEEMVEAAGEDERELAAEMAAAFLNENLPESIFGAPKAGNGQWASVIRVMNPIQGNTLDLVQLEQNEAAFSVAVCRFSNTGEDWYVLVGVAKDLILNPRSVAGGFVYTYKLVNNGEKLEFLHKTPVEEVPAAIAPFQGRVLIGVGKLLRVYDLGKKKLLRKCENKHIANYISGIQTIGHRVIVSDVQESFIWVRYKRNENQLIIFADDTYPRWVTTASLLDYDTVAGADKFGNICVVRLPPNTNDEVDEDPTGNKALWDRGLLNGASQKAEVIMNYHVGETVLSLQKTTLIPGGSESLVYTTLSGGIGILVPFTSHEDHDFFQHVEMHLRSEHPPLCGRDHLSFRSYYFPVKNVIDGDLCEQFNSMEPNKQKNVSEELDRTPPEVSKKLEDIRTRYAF
Outline: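 Silver-stained bands from cells irradiated before lysis were excised, destained, reduced with 10 mM DTT, alkylated with 50 mM iodoacetamide and digested with trypsin overnight. Peptides were extracted in 1% TFA/50% acetonitrile. Nano-C18 LC used a 2–50% acetonitrile gradient with 0.1% formic acid over 50 min at 260 nL/min, followed by MS/MS identification.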

Measured: Activity

O=C(CCCC[C@@H]1SC[C@@H]2NC(=O)N[C@@H]21)NCCOCCOCCNC(=O)COc1cc(O)c2c(=O)c(O)c(-c3ccc(O)c(O)c3)oc2c1
active: all assays above
